Consider 3 compounds from PMC4476059 (Cell, 2015).

Common to all, as to type: cell-based
For assay [1], the target named is T1, full-length wild-type LPA1 (Homo sapiens, UniProt Q92633). Briefly: Ca2+ mobilization assay in B103 cells expressing full-length wild-type LPA1. The settings on record: read-out: EC50, Ca2+ mobilization assay; B103 cells heterologously expressing full-length wild-type LPA1; normalized to 3 μM 1-oleoyl-LPA (Figure 6D). Background: Calcium flux is commonly read through the fluorescence of an indicator in the cells.

Assay [2] deals with T1, full-length wild-type LPA1. The experiment in a line: cAMP assay. As to conditions: read-out: EC50, cAMP assay; B103 cells expressing full-length wild-type LPA1; 10 μM forskolin; n=2 (Figure 6D).
Assay [3] concerns the target T2, LPA1 (Homo sapiens, UniProt Q92633). Briefly: Neurite retraction assay in B103 cells expressing LPA1. The settings on record: stable cell line expressing LPA1, 15 min treatment. Put shortly: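 B103 rat neuroblastoma stable line carrying HA-tagged full-length human LPA1 (G418-selected, sorted for high anti-HA staining), serum-starved overnight in FreeStyle 293 medium. Cells were given ligands for 15 min at 37°C, washed, and fixed in 2% paraformaldehyde. Under the microscope, round cells lacking neurite extensions were counted and expressed as a percentage of observed cells.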

The target in assay [4] is T2, LPA1. Briefly: F-actin stress fiber formation assay in B103 cells expressing LPA1. The settings on record: 15 min treatment. Put shortly:
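Rat neuroblastoma B103 cells stably expressing HA-tagged full-length human LPA1 (G418 selection, FACS-sorted for high anti-HA signal), starved overnight in FreeStyle 293 medium, then exposed to ligands for 15 min at 37°C. Cells were fixed with 2% paraformaldehyde, washed with 0.3% Triton X-100 in PBS, stained with 1 μg/mL rhodamine-phalloidin for 30 min at room temperature, and imaged by confocal microscopy.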

T1 sequence (Q92633 whole entry): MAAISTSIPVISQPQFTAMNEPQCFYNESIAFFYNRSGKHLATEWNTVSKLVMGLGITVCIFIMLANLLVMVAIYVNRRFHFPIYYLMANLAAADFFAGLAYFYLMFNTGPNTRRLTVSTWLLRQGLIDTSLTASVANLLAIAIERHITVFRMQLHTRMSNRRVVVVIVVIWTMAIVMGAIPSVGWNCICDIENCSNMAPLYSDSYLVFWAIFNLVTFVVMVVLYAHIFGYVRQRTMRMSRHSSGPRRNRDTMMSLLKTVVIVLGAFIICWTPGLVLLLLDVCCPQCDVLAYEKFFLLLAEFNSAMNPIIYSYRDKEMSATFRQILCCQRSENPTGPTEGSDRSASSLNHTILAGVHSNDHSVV
T2 sequence (Q92633 whole entry): as above

In general, EC50 refers to the midpoint of the concentration-response curve. Take `CCCCC/C=C\C/C=C\C/C=C\C/C=C\CCCC(=O)OC[C@@H](O)COP(=O)(O)O` [1-ALPA, 1-arachidonoyl-LPA]: the EC50 in assay [1] worked out at 1120 ± 1480 nM.

With `CCCCCCCC/C=C\CCCCCCCC(=O)OCC(O)COP(=O)(O)O` (centres unmarked) [LPA 18:1 sn1, 1-oleoyl-LPA], the values for the half-maximal effective concentration (EC50) in assay [1] and in assay [2] were 146 ± 74 nM and 0.345 ± 0.202 nM, respectively. Consider `CCCCC/C=C\C/C=C\C/C=C\C/C=C\CCCC(=O)NCCOP(=O)(O)O` [pAEA], for which the “Neurite retraction (cell morphology change mediated by LPA1)” value at LPA1 [3] was “robust activation”. Besides, the “F-actin stress fiber formation” value on LPA1 [4] is recorded as “activated”.
